# Active and inactive are the calls of the source. The rule behind the calls is not given here.
# Key:
# [1] = target: T1, Proteasome Macropain subunit MB1 (Homo sapiens, UniProt P28074); test: Inhibition of human 20S proteasome chymotrypsin-like activity using Suc-Leu-Leu-Val-Tyr-AMC as substrate pretreated for 15 mins followed by substrate addition by fluorescence assay
# T1 sequence (P28074 whole entry): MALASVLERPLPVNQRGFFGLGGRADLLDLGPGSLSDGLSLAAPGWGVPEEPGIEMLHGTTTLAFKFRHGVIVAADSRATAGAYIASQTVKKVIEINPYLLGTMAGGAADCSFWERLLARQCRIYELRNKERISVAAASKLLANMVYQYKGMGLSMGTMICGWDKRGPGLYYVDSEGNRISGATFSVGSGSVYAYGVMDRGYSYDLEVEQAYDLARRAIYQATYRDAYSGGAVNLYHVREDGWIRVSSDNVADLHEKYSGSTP
# RPMI-8226 = test: Antiproliferative activity against human RPMI8226 cells after 72 hrs by MTS assay; assay type: functional, cell-based; details: RPMI-8226, 72 h
# MM1.S = test: Antiproliferative activity against human MM1S cells after 72 hrs by MTS assay; assay type: functional, cell-based
# MV4-11 = test: Antiproliferative activity against human MV4-11 cells after 72 hrs by MTS assay; assay type: functional, cell-based; details: MV4-11, 72 h
# [2] = Apparent permeability from apical to basolateral side in human Caco2 cells measured at 90 mins time interval by LC-MS/MS analysis; details: Caco-2
# [3] = Apparent permeability from basolateral to apical side in human Caco2 cells measured at 90 mins time interval by LC-MS/MS analysis; details: Caco-2
# [4] = Efflux ratio of apparent permeability in human Caco2 cells measured at 90 mins time interval by LC-MS/MS analysis; details: Caco-2
# [5] = Metabolic stability in mouse liver microsomes assessed as parent compound remaining at 100 uM after 5 mins by LC-MS/MS analysis; assay type: ADME, Microsome; details: read-out: Stability
# [6] = Metabolic stability in mouse liver microsomes assessed as parent compound remaining at 100 uM after 30 mins by LC-MS/MS analysis; assay type: ADME, Microsome; details: read-out: Stability
# Procedure, shortened: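 After the microsomal incubation, the clear supernatant was analysed by ESI LC-MS. The read-out was the relative peak area of each parent compound.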
# Mus musculus = test: In vivo inhibition of 20S proteasome chymotrypsin-like activity in Balb/c mouse blood at 30 mg/kg, po measured at 2 to 24 hrs post dose using LLVY-AMC as substrate by fluorescence assay; assay type: functional, organism-based
# Procedure, shortened: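 BALB/c mice dosed orally in 0.5% CMC-Na vehicle. Blood was sampled at 2 and 24 h after dosing for proteasome chymotrypsin-like activity.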
# [7] = Clearance in ICR mouse at 5 mg/kg, iv by LC-MS/MS analysis; assay type: ADME, organism-based; details: in vivo
# [8] = Volume of distribution at steady state in ICR mouse at 5 mg/kg, iv by LC-MS/MS analysis; assay type: ADME, organism-based; details: in vivo, read-out: Vdss
# [9] = Half life in ICR mouse at 5 mg/kg, iv by LC-MS/MS analysis; assay type: ADME, organism-based; details: in vivo
# [10] = AUC (0 to t) in ICR mouse at 5 mg/kg, iv after 1 hr by LC-MS/MS analysis; assay type: ADME, organism-based; parameters: time < 1 hr, dose 5 mg/kg, route intravenous; details: in vivo
# [11] = Cmax in ICR mouse at 25 mg/kg, po via gavage by LC-MS/MS analysis; assay type: ADME, organism-based; parameters: dose 25 mg/kg, route oral; details: in vivo
# [12] = Tmax in ICR mouse at 25 mg/kg, po via gavage by LC-MS/MS analysis; assay type: ADME, organism-based; details: in vivo
# [13] = AUC (0 to t) in ICR mouse at 25 mg/kg, po via gavage after 1 hr by LC-MS/MS analysis; assay type: ADME, organism-based; parameters: time < 1 hr, dose 25 mg/kg, route oral; details: in vivo
# [14] = Oral bioavailability in ICR mouse at 25 mg/kg via gavage by LC-MS/MS analysis; assay type: ADME, organism-based; details: in vivo
smiles,measurement,setting,value
COC[C@@H]1NC(=O)c2cccnc2OCCCCCCOC[C@@H](C(=O)N[C@@H](Cc2ccccc2)C(=O)[C@@]2(C)CO2)NC1=O,IC50,[1],232 nM
COC[C@@H]1NC(=O)[C@@H]2CCCN2C(=O)CCCCCOC[C@@H](C(=O)N[C@@H](Cc2ccccc2)C(=O)[C@@]2(C)CO2)NC1=O,IC50,[1],352 nM
same,IC50,RPMI-8226,350 nM
same,IC50,MM1.S,172 nM
same,IC50,MV4-11,421 nM
COCCc1ccc(OCC(O)CNC(C)C)cc1 (configuration not stated) [METOPROLOL],Papp A→B at 1.5 h,[2],35.2 ×10⁻⁶ cm/s
same,Papp B→A at 1.5 h,[3],25.9 ×10⁻⁶ cm/s
same,efflux ratio at 1.5 h,[4],0.74
COC[C@@H]1NC(=O)c2sccc2OCCCCCCOC[C@@H](C(=O)N[C@@H](Cc2ccccc2)C(=O)[C@@]2(C)CO2)NC1=O,IC50,[1],257 nM
same,IC50,RPMI-8226,128 nM
same,IC50,MM1.S,63 nM
same,IC50,MV4-11,131 nM
COC[C@@H]1NC(=O)c2ccccc2OCCCCCCCC[C@@H](C(=O)N[C@@H](Cc2ccccc2)C(=O)[C@@]2(C)CO2)NC1=O,IC50,[1],35 nM
same,IC50,RPMI-8226,120 nM
same,IC50,MM1.S,137 nM
same,IC50,MV4-11,72 nM
COC[C@@H]1NC(=O)c2ncccc2OCCCCCCOC[C@@H](C(=O)N[C@@H](Cc2ccccc2)C(=O)[C@@]2(C)CO2)NC1=O,IC50,[1],248 nM
same,IC50,RPMI-8226,> 100 nM
same,IC50,MM1.S,37 nM
COC[C@@H]1NC(=O)c2ccccc2OCCCCOC[C@@H](C(=O)N[C@@H](Cc2ccccc2)C(=O)[C@@]2(C)CO2)NC1=O,IC50,[1],36 nM
same,IC50,RPMI-8226,> 100 nM
same,IC50,MM1.S,65 nM
same,IC50,MV4-11,49 nM
COC[C@@H]1NC(=O)c2ccnn2CCCCCCCOC[C@@H](C(=O)N[C@@H](Cc2ccccc2)C(=O)[C@@]2(C)CO2)NC1=O,IC50,[1],25 nM
same,IC50,RPMI-8226,5 nM
same,IC50,MM1.S,2 nM
same,IC50,MV4-11,5 nM
CC[C@H]1OC(=O)[C@H](C)[C@@H](O[C@H]2C[C@@](C)(OC)[C@@H](O)[C@H](C)O2)[C@H](C)[C@@H](O[C@@H]2O[C@H](C)C[C@H](N(C)C)[C@H]2O)[C@](C)(O)C[C@@H](C)C(=O)[C@H](C)[C@@H](O)[C@]1(C)O [ERYTHROMYCIN],Papp A→B at 1.5 h,[2],< 0.19 ×10⁻⁶ cm/s
same,Papp B→A at 1.5 h,[3],15.1 ×10⁻⁶ cm/s
same,efflux ratio at 1.5 h,[4],> 79.5
COC[C@@H]1NC(=O)c2cccc(OC)c2OCCCCCCOC[C@@H](C(=O)N[C@@H](Cc2ccccc2)C(=O)[C@@]2(C)CO2)NC1=O,IC50,[1],4 nM
same,IC50,RPMI-8226,5 nM
same,IC50,MM1.S,3 nM
same,IC50,MV4-11,6 nM
same,"remaining at 5 min, 100 µM",[5],< 5%
COC[C@@H]1NC(=O)c2nccn2CCCCCCCOC[C@@H](C(=O)N[C@@H](Cc2ccccc2)C(=O)[C@@]2(C)CO2)NC1=O,IC50,[1],37 nM
same,IC50,RPMI-8226,5 nM
same,IC50,MM1.S,2 nM
same,IC50,MV4-11,5 nM
COC[C@@H]1NC(=O)c2ccccc2OCCOCCOC[C@@H](C(=O)N[C@@H](Cc2ccccc2)C(=O)[C@@]2(C)CO2)NC1=O,IC50,[1],116 nM
same,IC50,RPMI-8226,55 nM
same,IC50,MM1.S,12 nM
same,IC50,MV4-11,33 nM
COC[C@@H]1NC(=O)c2ccc(OC)cc2OCCCCCCOC[C@@H](C(=O)N[C@@H](Cc2ccccc2)C(=O)[C@@]2(C)CO2)NC1=O,IC50,[1],253 nM
same,IC50,RPMI-8226,> 100 nM
same,IC50,MM1.S,43 nM
COC[C@@H]1NC(=O)c2ccnn2CCCCCCOC[C@@H](C(=O)N[C@@H](Cc2ccccc2)C(=O)[C@@]2(C)CO2)NC1=O,IC50,[1],16 nM
same,IC50,RPMI-8226,2 nM
same,IC50,MM1.S,3 nM
same,IC50,MV4-11,2 nM
same,"remaining at 0.5 h, 100 µM",[6],75%
same,inhibition,Mus musculus,Active
same,clearance,[7],107 mL/min/kg
same,Vd,[8],0.48 L/kg
same,half-life,[9],6 min
same,AUC(0-t) at 1 h,[10],784 ng·h/mL
same,Cmax,[11],325 ng/mL
same,Tmax,[12],4.8 min
same,AUC(0-t) at 1 h,[13],141 ng·h/mL
same,bioavailability,[14],3.72%
COC[C@H](NC(=O)c1cnc(C)s1)C(=O)N[C@@H](COC)C(=O)N[C@@H](Cc1ccccc1)C(=O)[C@@]1(C)CO1 [OPROZOMIB],IC50,RPMI-8226,19 nM
same,IC50,MM1.S,9 nM
same,IC50,MV4-11,28 nM
same,"remaining at 0.5 h, 100 µM",[6],60%
same,inhibition,Mus musculus,Active
same,clearance,[7],164 mL/min/kg
same,Vd,[8],0.51 L/kg
same,half-life,[9],2.4 min
same,AUC(0-t) at 1 h,[10],506 ng·h/mL
same,Cmax,[11],261 ng/mL
same,Tmax,[12],13.2 min
same,AUC(0-t) at 1 h,[13],142 ng·h/mL
same,bioavailability,[14],5.61%
COC[C@@H]1NC(=O)c2ccccc2OCCOCCOCCOC[C@@H](C(=O)N[C@@H](Cc2ccccc2)C(=O)[C@@]2(C)CO2)NC1=O,IC50,[1],370 nM
same,IC50,RPMI-8226,82 nM
same,IC50,MM1.S,43 nM
same,IC50,MV4-11,130 nM

# Source: ChEMBL document CHEMBL4371012, “Development of Macrocyclic Peptides Containing Epoxyketone with Oral Availability as Proteasome Inhibitors” (J Med Chem, 2018)
